Blank lines part the entries; values can stand above or below the molecule they belong to. Where no end group is shown, it is not given here. [ ]: non-standard residue; d: D form. The star is where a group is joined. FITC = O=C1OC2(c3ccc(O)cc3Oc3cc(O)ccc32)c2ccc(NC(=S)*)cc21; pY = N[C@@H](Cc1ccc(OP(=O)(O)O)cc1)C(=O)O
Tests used:
tyrosine phosphatases = experiment: Total protein phosphotyrosine immunoblot after pervanadate treatment; type: cell-based, human; details: J.Lck cells, Lck Y192E/A variants; pervanadate 100 μM; immunoblot (Figure S2B)
Procedure, shortened: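 Jurkat-derived cells grown in RPMI with 10% FBS and 2 mM glutamine at 37 °C, 5% CO2. Lck-reconstituted lines checked by immunoblot and sequencing. Cells rinsed in RPMI, resuspended at 5 × 10^6 cells/mL and rested 15 min at 37 °C, then left unstimulated or given pervanadate (100 μM). Lysis in 1% NP-40 (final) with […], NaF, EDTA, PMSF, protease inhibitors and PP2 (25 μM). Immunoblot read-out.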

J.Lck cells = experiment: Intracellular calcium measurement by flow cytometry; type: cell-based, human; details: J.Lck cells expressing Lck Y192E/A variants; Indo-1 AM, 37 °C, flow cytometry (Figure S2)
Csk^AS [1] = experiment: Reconstituted cellular system for Lck activation; type: cell-based; details: HEK 293 cells with CD45, Csk^AS, 3-IB-PP1 5 μM, 1 min, 37 °C, immunoblot
Csk^AS [2] = details: analog-sensitive allele of Csk; ref Schoenborn et al., 2011; cited from earlier work
[3] = biological target: GST Lck SH2 Y192E (human Lck SH2 domain, residues 123-227) (human, UniProt P06239 123-227, Y192E); experiment: fluorescence polarisation
Chain of GST Lck SH2 Y192E (human Lck SH2 domain, residues 123-227) (P06239 123-227 Y192E): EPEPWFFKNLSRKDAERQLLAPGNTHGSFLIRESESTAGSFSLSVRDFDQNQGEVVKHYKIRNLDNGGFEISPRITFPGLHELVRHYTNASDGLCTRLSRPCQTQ

[4] = biological target: GST Lck SH2 protein (human Lck SH2 domain, residues 123-227, WT) (human, UniProt P06239 123-227); experiment: fluorescence polarisation
Chain of GST Lck SH2 protein (human Lck SH2 domain, residues 123-227, WT) (P06239 123-227): as the sequence (P06239 123-227 Y192E) above, with E70Y counted along it

Molecule: pervanadate
Lck autophosphorylation upon pervanadate treatment (tyrosine phosphatases): robust autophosphorylation

Molecule: C[C@H](CCC(=O)O)C[C@H](C)C[C@H](C)C(=O)/C=C(\O)[C@H](C)C[C@H](C)C/C=C/[C@@H](C)[C@@H](O)[C@@H](C)[C@@H](O)C[C@@H]1CC[C@@](C)([C@H]2CC[C@@](C)([C@@H](C)O)O2)O1 [ionomycin]
calcium response to ionomycin (J.Lck cells): responded robustly

Molecule: CC(C)(C)n1nc(Cc2cccc(I)c2)c2c(N)ncnc21 [3-IB-PP1]
CD8/ζ-chain phosphorylation upon Csk^AS inhibition (Csk^AS [1]; N=3, Lck Y192E/A variants): only a minimal increase | C-terminal tail (Y505) phosphorylation upon Csk^AS inhibition (Csk^AS [1]; CD8/ζ, N=3, Lck Y192F): the Y192F mutant is dephosphorylated by CD45 | inhibition of Csk^AS (Csk^AS [2]): inhibited

binding result [3]: binds | binding result [4]: binds
Molecule: {FITC}-TEGQ[pY]QPQP [FITC-TEGQ[pY]QPQP, phosphopeptide of the Lck C-terminal tail]
